# Laboratory results published in ChEMBL document CHEMBL1275427, “Antimicrobial susceptibilities of geographically diverse clinical human isolates of Leptospira” (2008).
# Legend:
# Assay type in all cases: functional
# [1] = system: Leptospira kirschneri serovar Grippotyphosa; test: Antimicrobial activity against Leptospira kirschneri serovar Grippotyphosa isolate 13 by broth microdilution method; settings: Leptospira kirschneri, isolate 13; read-out: MIC
# Method in brief: (§1)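 Serial twofold dilutions in EMJH medium, final 32.0 to 0.016 μg/ml (units/ml for penicillin). Inoculum from 7-day EMJH cultures grown at 30°C, counted by Petroff-Hausser chamber under dark-field microscopy, added at 2 × 10^6 organisms/ml. Plates incubated at 30°C; alamarBlue added on day 3 and colour read on day 5. MIC is the lowest concentration without blue-to-pink change; median of triplicate runs.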
# [2] = system: Leptospira weilii; test: Antimicrobial activity against Leptospira weilii isolate 6 by broth microdilution method; settings: Leptospira weilii, isolate 6; read-out: MIC
# Method in brief: (§2)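 Strains grown 7 days in EMJH medium at 30°C; inoculum counted by Petroff-Hausser chamber under dark-field microscopy and added at 2 × 10^6 organisms/ml. Twofold serial dilutions in EMJH, final 32.0 to 0.016 μg/ml (units/ml for penicillin), 96-well round-bottom plates, 30°C. alamarBlue added day 3; colour read day 5. MIC is lowest concentration without blue-to-pink change. Triplicate runs, median reported; L. interrogans Icterohaemorrhagiae quality control.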
# [3] = Antimicrobial activity against Leptospira interrogans serovar Bataviae isolate 1 by broth microdilution method; settings: Leptospira interrogans, isolate 1; read-out: MIC; method in brief: as §2
# [4] = system: Leptospira weilii; test: Antimicrobial activity against Leptospira weilii isolate 8 by broth microdilution method; settings: Leptospira weilii, isolate 8; read-out: MIC; method in brief: as §2
# [5] = Antimicrobial activity against Leptospira interrogans serovar Canicola isolate 11 by broth microdilution method; settings: Leptospira interrogans, isolate 11; read-out: MIC; method in brief: as §2
# [6] = Antimicrobial activity against Leptospira interrogans isolate 7 by broth microdilution method; settings: Leptospira interrogans, isolate 7; read-out: MIC; method in brief: as §1
# [7] = Antimicrobial activity against Leptospira interrogans serovar Pyrogenes isolate 5 by broth microdilution method; settings: Leptospira interrogans, isolate 5; read-out: MIC; method in brief: as §2
# [8] = Antimicrobial activity against Leptospira interrogans serovar Pomona isolate 12 by broth microdilution method; settings: Leptospira interrogans, isolate 12; read-out: MIC; method in brief: as §2
# [9] = Antimicrobial activity against Leptospira interrogans serovar Icterohaemorrhagiae isolate 9 by broth microdilution method; settings: Leptospira interrogans, isolate 9; read-out: MIC; method in brief: as §2
# [10] = Antimicrobial activity against Leptospira interrogans serovar Icterohaemorrhagiae isolate 10 by broth microdilution method; settings: Leptospira interrogans, isolate 10; read-out: MIC; method in brief: as §2
# [11] = Antimicrobial activity against Leptospira interrogans serovar Icterohaemorrhagiae isolate 3 by broth microdilution method; settings: Leptospira interrogans, isolate 3; read-out: MIC; method in brief: as §2
# [12] = Antimicrobial activity against Leptospira interrogans serovar Grippotyphosa isolate 2 by broth microdilution method; method in brief: as §1
# [13] = Antimicrobial activity against Leptospira interrogans serovar Pomona isolate 4 by broth microdilution method; settings: Leptospira interrogans, isolate 4; read-out: MIC; method in brief: as §2
SMILES,MIC [1] [µg/mL],MIC [2] [µg/mL],MIC [3] [µg/mL],MIC [4] [µg/mL],MIC [5] [µg/mL],MIC [6] [µg/mL],MIC [7] [µg/mL],MIC [8] [µg/mL],MIC [9] [µg/mL],MIC [10] [µg/mL],MIC [11] [µg/mL],MIC [12] [µg/mL],MIC [13] [µg/mL]
CC1(C)S[C@@H]2[C@H](NC(=O)[C@H](N)c3ccccc3)C(=O)N2[C@H]1C(=O)O [AMPICILLIN],< 0.016,< 0.016,< 0.016,< 0.016,< 0.016,< 0.016,< 0.016,< 0.016,< 0.016,< 0.016,< 0.016,< 0.016,< 0.016
CN(C)[C@@H]1C(O)=C(C(N)=O)C(=O)[C@@]2(O)C(O)=C3C(=O)c4c(O)cccc4[C@@](C)(O)[C@H]3C[C@@H]12 [TETRACYCLINE],< 0.016,1,1,0.5,0.125,1,4,0.125,1,0.5,4,1,2
CO/N=C(\C(=O)N[C@@H]1C(=O)N2C(C(=O)[O-])=C(C[N+]3(C)CCCC3)CS[C@H]12)c1csc(N)n1 [CEFEPIME],< 0.016,< 0.016,< 0.016,< 0.016,< 0.016,< 0.016,< 0.016,< 0.016,< 0.016,< 0.016,< 0.016,< 0.016,< 0.016
C[C@H]1c2cccc(O)c2C(=O)C2=C(O)[C@]3(O)C(=O)C(C(N)=O)=C(O)[C@@H](N(C)C)[C@@H]3[C@@H](O)[C@@H]21.O [DOXYCYCLINE],< 0.016,0.5,1,0.5,0.06,0.25,1,0.06,0.25,0.5,2,1,2
CO/N=C(\C(=O)N[C@@H]1C(=O)N2C(C(=O)O)=C(COC(C)=O)CS[C@H]12)c1csc(N)n1 [CEFOTAXIME],< 0.016,0.03,< 0.016,0.03,< 0.016,0.03,< 0.016,< 0.016,< 0.016,< 0.016,< 0.016,0.03,< 0.016
C[C@H]1COc2c(N3CCN(C)CC3)c(F)cc3c(=O)c(C(=O)O)cn1c23.C[C@H]1COc2c(N3CCN(C)CC3)c(F)cc3c(=O)c(C(=O)O)cn1c23.O [LEVOFLOXACIN],< 0.016,0.06,0.06,0.125,0.03,0.06,0.06,< 0.016,0.125,0.125,0.06,0.06,0.125
